Measured values collected from several papers.
CHRM4: Muscarinic acetylcholine receptor M4 (CHRM4, Homo sapiens, UniProt P08173)
MAOB: Amine oxidase [flavin-containing] B (MAOB, Homo sapiens, UniProt P27338)
PADI4: Protein-arginine deiminase type-4 (PADI4, Homo sapiens, UniProt Q9UM07)
CA9: Carbonic anhydrase 9 (CA9, Homo sapiens, UniProt Q16790)
HDAC9: Histone deacetylase 9 (HDAC9, Homo sapiens, UniProt Q9UKV0)
ALDH1A3: Retinaldehyde dehydrogenase 3 (ALDH1A3, Homo sapiens, UniProt P47895)
Pancreatic alpha-amylase: Pancreatic alpha-amylase (Homo sapiens, UniProt P04746)

O=C(CCNC(=O)CNC(=O)CC(c1ccccc1)(c1ccccc1)c1ccccc1)NCC1CCN(Cc2ccc(F)cc2)CC1 — IC50 (CHRM4; ligand displacement; radioligand; cell membranes): 11.6 µM
O=C(Nc1ccc(F)c(Cl)c1)c1ccc2c(c1)C(=O)NC2=O — IC50 (MAOB; enzyme activity; inhibitor): 0.015 µM
Cc1cc(O)c(-c2ccc([C@@H](C)CN(C)C)cc2)c2c1[nH]c(=O)c1sccc12 — IC50 (Cyclin-dependent kinase 18, with cyclin Y (CDK18, Homo sapiens, UniProt Q07002); enzyme activity; inhibitor): > 1 µM
N=C(CCl)NCCC[C@H](NC(=O)c1cccc(-c2ccc(B(O)O)cc2)c1)c1nc2ccccc2[nH]1 — IC50 (PADI4; enzyme activity; inhibitor; fluorescence; with preincubation): 0.588 µM
NS(=O)(=O)c1cccc(Nc2nc(-c3cc4cc(Br)ccc4oc3=O)cs2)c1 — IC50 (CA9; enzyme activity; inhibitor): 1.91 µM
N=C(CCl)NCCC[C@H](NC(=O)c1ccc2cc(Br)ccc2n1)C(=O)NCc1ccccc1 — IC50 (PADI4; enzyme activity; inhibitor; fluorescence; with preincubation): 1.49 µM
COc1ccc(N(Cc2csc(-c3ccc(C)cc3)n2)C(=O)CCCCCC(=O)NO)cc1 — IC50 (HDAC9; enzyme activity; inhibitor): > 10 µM
N=C(CCl)NCCC[C@H](NC(=O)c1cnc2cc(O)ccc2c1)C(=O)NCc1ccccc1 — IC50 (PADI4; enzyme activity; inhibitor; fluorescence; with preincubation): 0.342 µM
O=C(NO)c1ccc(Cn2cnc3c(Nc4cccc([N+](=O)[O-])c4)ncnc32)cc1 — IC50 (HDAC9; enzyme activity; inhibitor): 0.677 µM
CN1CCN(c2nc(-c3cc4cc(Br)ccc4oc3=O)cs2)CC1 — IC50 (CA9; enzyme activity; inhibitor): 1.35 µM
Cc1ccc(COc2ccc3ccc(C(=O)N[C@@H](CCCNC(=N)CCl)C(=O)NCc4ccccc4)cc3c2)cc1 — IC50 (PADI4; enzyme activity; inhibitor; fluorescence; with preincubation): 2.19 µM
O=C(Nc1ccccc1)c1ccc2c(c1)C(=O)NC2=O — IC50 (MAOB; enzyme activity; inhibitor): 3.25 µM
COc1nc2ccc(Br)cc2cc1[C@@H](c1ccccc1)[C@@](O)(CCN(C)C)c1cccc2ccccc12 — IC50 (ALDH1A3; enzyme activity; inhibitor): < 10 µM
COc1cc(/C=N/NC(=S)NN=Cc2cccs2)ccc1Oc1ccnc2cc(Cl)ccc12 — IC50 (Pancreatic alpha-amylase; enzyme activity; inhibitor; absorbance): 60 µM
CCCC[C@@H](NC(=O)[C@@H](Cc1cn(C(=O)OC)c2ccccc12)NC(=O)[C@H](CC(C)(C)C)NC(=O)N1[C@H](C)CCC[C@@H]1C)C(=O)O — IC50 (Endothelin receptor type B (EDNRB, Homo sapiens, UniProt P24530); ligand displacement; radioligand; cell membranes): 0.00329 µM
N=C(CCl)NCCC[C@H](NC(=O)c1ccc2cc(B(O)O)ccc2c1)c1nc2ccccc2[nH]1 — IC50 (PADI4; enzyme activity; inhibitor; fluorescence; with preincubation): 0.295 µM
COc1ccc(N(Cc2csc(-c3ccccc3)n2)C(=O)CCCCCC(=O)NO)cc1 — IC50 (HDAC9; enzyme activity; inhibitor): > 10 µM
COc1cc(/C=N/NC(=S)N/N=C/c2ccc(N(C)C)cc2)ccc1Oc1ccnc2cc(Cl)ccc12 — IC50 (Pancreatic alpha-amylase; enzyme activity; inhibitor; absorbance): 50 µM
N=C(CCl)NCCC[C@H](NC(=O)c1ccc2cc(Br)ccc2c1)C(=O)NCc1ccccc1 — IC50 (PADI4; enzyme activity; inhibitor; fluorescence; with preincubation): 0.393 µM
Cc1ccc(-c2cccc(C=O)c2)c(C)c1 — IC50 (ALDH1A3; enzyme activity; inhibitor): 14.9 µM
COc1cc(/C=N/NC(=S)NN=Cc2ccc(CO)o2)ccc1Oc1ccnc2cc(Cl)ccc12 — IC50 (Pancreatic alpha-amylase; enzyme activity; inhibitor; absorbance): 46.4 µM
N=C(CCl)NCCC[C@H](NC(=O)c1ccc2cc(O)ccc2c1)C(=O)NCc1ccccc1 — IC50 (PADI4; enzyme activity; inhibitor; fluorescence; with preincubation): 0.24 µM
CN1CCC(CNc2ccc3ncc(-c4cccc(OC(F)(F)F)c4)n3n2)CC1 — IC50 (Beta-1 adrenergic receptor (ADRB1, Homo sapiens, UniProt P08588); cAMP; antagonist): 6.75 µM
O=C(O)c1cc(O)c(O)c(O)c1 — IC50 (Catechol O-methyltransferase (Comt, Rattus norvegicus, UniProt P22734); enzyme activity; inhibitor): 709 µM
Cc1ccc(-c2ccccc2C=O)c(C)c1 — IC50 (ALDH1A3; enzyme activity; inhibitor): 43.5 µM
O=C(Nc1cc(Cl)cc(Cl)c1)c1ccc2c(c1)C(=O)NC2=O — IC50 (MAOB; enzyme activity; inhibitor): 0.055 µM
O=C(O)c1ccc(Nc2nc(-c3cc4cc(Br)ccc4oc3=O)cs2)cc1 — IC50 (CA9; enzyme activity; inhibitor): 4.38 µM
COc1cc(/C=N/NC(=S)N/N=C/c2ccc(Br)cc2)ccc1Oc1ccnc2cc(Cl)ccc12 — IC50 (Pancreatic alpha-amylase; enzyme activity; inhibitor; absorbance): 50.5 µM
N=C(CCl)NCCC[C@H](NC(=O)c1ccc(B(O)O)cc1)c1nc2ccccc2[nH]1 — IC50 (PADI4; enzyme activity; inhibitor; fluorescence; with preincubation): 2.2 µM
Nc1nc2c(s1)C(c1ccccc1Cl)CC(=O)N2 (stereo not drawn) — IC50 (ALDH1A3; enzyme activity; inhibitor): < 10 µM
COc1cc(/C=N/NC(=S)NN=Cc2ccncc2)ccc1Oc1ccnc2cc(Cl)ccc12 — IC50 (Pancreatic alpha-amylase; enzyme activity; inhibitor; absorbance): 49.7 µM
O=C(Nc1ccc(F)c(Br)c1)c1ccc2c(c1)C(=O)NC2=O — IC50 (MAOB; enzyme activity; inhibitor): 0.011 µM
O=C1Nc2ccc(I)cc2/C1=C/c1cc(Br)c(O)c(Br)c1 — IC50 (Dual specificity tyrosine-phosphorylation-regulated kinase 4 (DYRK4, Homo sapiens, UniProt Q9NR20); enzyme activity; inhibitor): 4.94 µM
COc1cc(/C=N/NC(=S)NN=Cc2scnc2C)ccc1Oc1ccnc2cc(Cl)ccc12 — IC50 (Pancreatic alpha-amylase; enzyme activity; inhibitor; absorbance): 57.1 µM
O=C(Nc1cccc(Br)c1)c1ccc2c(c1)C(=O)NC2=O — IC50 (MAOB; enzyme activity; inhibitor): 0.18 µM
COc1cc(/C=N/NC(=S)N/N=C\c2ccc(Cl)c(Cl)c2)ccc1Oc1ccnc2cc(Cl)ccc12 — IC50 (Pancreatic alpha-amylase; enzyme activity; inhibitor; absorbance): 45.7 µM
O=C(CCNC(=O)CNC(=O)CC(c1ccccc1)(c1ccccc1)c1ccccc1)NC[C@@H]1CCCN(Cc2ccc(F)nc2)C1 — IC50 (CHRM4; ligand displacement; radioligand; cell membranes): > 30 µM
COc1cc(/C=N/NC(=S)N/N=C/c2ccc(Br)s2)ccc1Oc1ccnc2cc(Cl)ccc12 — IC50 (Pancreatic alpha-amylase; enzyme activity; inhibitor; absorbance): 39.1 µM
O=C(N[C@@H](CSCc1ccccc1)C(=O)NO)c1ccccc1 — IC50 (Lactoylglutathione lyase (GLO1, Homo sapiens, UniProt Q04760); enzyme activity; inhibitor): 5.27 µM
